The results in this text go back to ChEMBL document CHEMBL4118165, “Synthesis and kinetic evaluation of ethyl acrylate and vinyl sulfone derived inhibitors for human cysteine cathepsins” (Bioorg Med Chem Lett, 2018).

Assay [1] deals with Cathepsin B (Homo sapiens) (UniProt P07858). Kind of assay: Irreversible inhibition of human cathepsin B using Z-Arg-Arg-pNA as substrate by photometric analysis. The following applies: TDE = time-dependent effect. An outline of the steps:
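Human cathepsin B assayed photometrically at 405 nm, 37 °C, pH 6.0. […] Progress curves were fitted by non-linear regression to get kobs, and kinac/Ki was derived with correction for substrate competition ([S]/Km).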

Assay [2] addresses Cathepsin S (Homo sapiens) (UniProt P25774). Kind of assay: Irreversible inhibition of human cathepsin S using Z-Phe-Arg-AMC as substrate assessed as ratio of Kinac/Ki after 10 to 80 mins by fluorimetric analysis.
Assay [3] has the same target. As to the kind of experiment: Irreversible inhibition of human cathepsin S using Z-Phe-Arg-AMC as substrate by fluorimetric analysis. The following applies: TDE = time-dependent effect. In short, it runs like this:
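Human cathepsin S monitored fluorimetrically (ex 360, em 440 nm) at 25 °C, pH 6.0. […] Progress curves were fitted non-linearly for kobs, and kinac/Ki was calculated including the [S]/Km competition term.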

The target in assay [4] is T1, Cathepsin K (Homo sapiens) (UniProt P43235).
T1 sequence (whole entry): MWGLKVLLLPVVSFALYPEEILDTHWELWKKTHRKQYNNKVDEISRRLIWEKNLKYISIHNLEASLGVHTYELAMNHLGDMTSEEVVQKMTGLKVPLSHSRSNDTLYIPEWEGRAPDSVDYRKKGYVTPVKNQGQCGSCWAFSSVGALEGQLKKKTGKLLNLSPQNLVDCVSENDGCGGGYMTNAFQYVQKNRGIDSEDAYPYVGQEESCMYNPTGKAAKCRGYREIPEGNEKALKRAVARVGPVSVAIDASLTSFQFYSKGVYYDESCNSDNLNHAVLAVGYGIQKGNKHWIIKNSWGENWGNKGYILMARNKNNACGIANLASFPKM
Kind of assay: Irreversible inhibition of human cathepsin K using Z-Leu-Arg-AMC as substrate by fluorimetric analysis. The following applies: TDE = time-dependent effect.

For assay [5], the target named is Cathepsin B (Homo sapiens) (UniProt P07858). As to the kind of experiment: Irreversible inhibition of human cathepsin B using Z-Arg-Arg-pNA as substrate assessed as ratio of Kinac/Ki after 10 to 80 mins by photometric analysis.
Assay [6] addresses Procathepsin L (Homo sapiens) (UniProt P07711). As to the kind of experiment: Irreversible inhibition of human cathepsin L using Z-Phe-Arg-pNA as substrate by photometric analysis. The following applies: TDE = time-dependent effect.
For assay [7] the target is unchanged. Kind of assay: Irreversible inhibition of human cathepsin L using Z-Phe-Arg-pNA as substrate assessed as ratio of Kinac/Ki after 10 to 80 mins by photometric analysis.
For assay [8], the target named is T1, Cathepsin K (Homo sapiens). Kind of assay: Irreversible inhibition of human cathepsin K using Z-Leu-Arg-AMC as substrate assessed as ratio of Kinac/Ki after 10 to 80 mins by fluorimetric analysis.

Sequence of Procathepsin L (Homo sapiens) (P07711 114-333 limits assumed): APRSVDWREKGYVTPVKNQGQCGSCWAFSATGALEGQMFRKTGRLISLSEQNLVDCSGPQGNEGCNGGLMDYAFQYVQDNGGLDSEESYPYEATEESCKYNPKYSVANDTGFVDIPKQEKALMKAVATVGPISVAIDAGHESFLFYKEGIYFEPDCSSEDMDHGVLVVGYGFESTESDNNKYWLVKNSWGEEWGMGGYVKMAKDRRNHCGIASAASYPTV
Sequence of Cathepsin S (Homo sapiens) (P25774 115-331 limits assumed): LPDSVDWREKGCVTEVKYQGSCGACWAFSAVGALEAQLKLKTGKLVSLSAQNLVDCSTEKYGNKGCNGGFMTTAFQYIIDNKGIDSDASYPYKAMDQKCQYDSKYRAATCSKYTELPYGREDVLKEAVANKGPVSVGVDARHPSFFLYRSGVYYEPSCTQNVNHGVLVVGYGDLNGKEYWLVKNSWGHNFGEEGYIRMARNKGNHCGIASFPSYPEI

For the molecule `CCOC(=O)/C=C/CNC(=O)[C@H](CC(C)C)NC(=O)OC(C)(C)C`, the inhibition result in assay [1], in assay [3], in assay [4] and in assay [6] was “Tde” throughout. The Ratio in assay [2] was 6600 M⁻¹ s⁻¹; in assay [5] it was 3090 M⁻¹ s⁻¹; in assay [7] it was 1280 M⁻¹ s⁻¹; in assay [8] it was 11600 M⁻¹ s⁻¹.
Regarding `CC(C)(C)OC(=O)NCCC(=O)N[C@@H](Cc1ccccc1)C(=O)NC/C=C/S(=O)(=O)c1ccccc1`, the inhibition entry in assay [1], in assay [3], in assay [4] and in assay [6] was “Tde” in each case. The Ratio was 13100 M⁻¹ s⁻¹ in assay [2], 214 M⁻¹ s⁻¹ in assay [5], 12800 M⁻¹ s⁻¹ in assay [7] and 2230 M⁻¹ s⁻¹ in assay [8].
As for `CC(C)C[C@H](NC(=O)CCNC(=O)OC(C)(C)C)C(=O)NC/C=C/S(=O)(=O)c1ccccc1`, the inhibition entry in assay [1], in assay [3], in assay [4] and in assay [6] was “Tde” each time. In addition, the Ratio in assay [2] was found to be 30600 M⁻¹ s⁻¹; in assay [5], 58.3 M⁻¹ s⁻¹; in assay [7], 671 M⁻¹ s⁻¹; in assay [8], 12500 M⁻¹ s⁻¹.
Take `CC(C)C[C@H](NC(=O)OC(C)(C)C)C(=O)NC/C=C/S(=O)(=O)c1ccccc1`: the inhibition entry in assay [1], in assay [3], in assay [4] and in assay [6] was “Tde” in each case. For the same molecule, the Ratio in assay [2] came to 28400 M⁻¹ s⁻¹; in assay [5], 85.1 M⁻¹ s⁻¹; in assay [7], 879 M⁻¹ s⁻¹; in assay [8], 18300 M⁻¹ s⁻¹.
Take `CCOC(=O)/C=C/CNC(=O)[C@H](Cc1ccccc1)NC(=O)OC(C)(C)C`: the inhibition entry in assay [1], in assay [3], in assay [4] and in assay [6] was “Tde” each time. Further, the Ratio in assay [2] came out at 525 M⁻¹ s⁻¹; in assay [5] it was 3660 M⁻¹ s⁻¹; in assay [7], 1120 M⁻¹ s⁻¹; in assay [8] it was 752 M⁻¹ s⁻¹.
Regarding `CCOC(=O)/C=C/CNC(=O)[C@H](Cc1ccccc1)NC(=O)CCNC(=O)OC(C)(C)C`, the inhibition result in assay [1], in assay [3], in assay [4] and in assay [6] was “Tde” each time. Also, the Ratio in assay [2] was 879 M⁻¹ s⁻¹; in assay [5], 2660 M⁻¹ s⁻¹; in assay [7], 3540 M⁻¹ s⁻¹; in assay [8], 759 M⁻¹ s⁻¹.
On to `CC(C)(C)OC(=O)N[C@@H](Cc1ccccc1)C(=O)NC/C=C/S(=O)(=O)c1ccccc1`, for which the inhibition entry in assay [1], in assay [3], in assay [4] and in assay [6] was “Tde” in each case. Besides, the Ratio in assay [2] is 7960 M⁻¹ s⁻¹; in assay [5] it was 378 M⁻¹ s⁻¹; in assay [7], 5880 M⁻¹ s⁻¹; in assay [8] it was 1320 M⁻¹ s⁻¹.
Take `CC(C)C[C@H](NC(=O)COCCOCCNC(=O)OC(C)(C)C)C(=O)NC/C=C/S(=O)(=O)c1ccccc1`: the inhibition result in assay [1], in assay [3], in assay [4] and in assay [6] was “Tde” each time. Besides, the Ratio was determined as 11900 M⁻¹ s⁻¹ in assay [2], 150 M⁻¹ s⁻¹ in assay [5], 3310 M⁻¹ s⁻¹ in assay [7] and 25.5 M⁻¹ s⁻¹ in assay [8].
`CCOC(=O)/C=C/CNC(=O)[C@H](Cc1ccccc1)NC(=O)COCCOCCNC(=O)OC(C)(C)C`: the inhibition entry in assay [1], in assay [3], in assay [4] and in assay [6] was “Tde” in each case. Also, the Ratio in assay [2] was 557 M⁻¹ s⁻¹; in assay [5] it was 348 M⁻¹ s⁻¹; in assay [7] it was 652 M⁻¹ s⁻¹; in assay [8], 297 M⁻¹ s⁻¹.
For the molecule `CCOC(=O)/C=C/CNC(=O)[C@H](CC(C)C)NC(=O)CCNC(=O)OC(C)(C)C`, the inhibition result in assay [1], in assay [3], in assay [4] and in assay [6] was “Tde” in each case. Besides, the Ratio amounted to 2590 M⁻¹ s⁻¹ in assay [2], 248 M⁻¹ s⁻¹ in assay [5], 554 M⁻¹ s⁻¹ in assay [7] and 2890 M⁻¹ s⁻¹ in assay [8].
